From PubChem BioAssay
HKDC1 inhibitor: inhibitors of human hexokinase HKDC1 | AID 493160 | inhibition, % at 20 µM | recombinant HKDC1, G6PDH/diaphorase resazurin coupled fluorescence | hit rate 0.16% among 340,000;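 active = inhibition above about 35% when tested at 20 µM, limit read from the data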
Target sequence (Q2TB90 whole entry, looked up): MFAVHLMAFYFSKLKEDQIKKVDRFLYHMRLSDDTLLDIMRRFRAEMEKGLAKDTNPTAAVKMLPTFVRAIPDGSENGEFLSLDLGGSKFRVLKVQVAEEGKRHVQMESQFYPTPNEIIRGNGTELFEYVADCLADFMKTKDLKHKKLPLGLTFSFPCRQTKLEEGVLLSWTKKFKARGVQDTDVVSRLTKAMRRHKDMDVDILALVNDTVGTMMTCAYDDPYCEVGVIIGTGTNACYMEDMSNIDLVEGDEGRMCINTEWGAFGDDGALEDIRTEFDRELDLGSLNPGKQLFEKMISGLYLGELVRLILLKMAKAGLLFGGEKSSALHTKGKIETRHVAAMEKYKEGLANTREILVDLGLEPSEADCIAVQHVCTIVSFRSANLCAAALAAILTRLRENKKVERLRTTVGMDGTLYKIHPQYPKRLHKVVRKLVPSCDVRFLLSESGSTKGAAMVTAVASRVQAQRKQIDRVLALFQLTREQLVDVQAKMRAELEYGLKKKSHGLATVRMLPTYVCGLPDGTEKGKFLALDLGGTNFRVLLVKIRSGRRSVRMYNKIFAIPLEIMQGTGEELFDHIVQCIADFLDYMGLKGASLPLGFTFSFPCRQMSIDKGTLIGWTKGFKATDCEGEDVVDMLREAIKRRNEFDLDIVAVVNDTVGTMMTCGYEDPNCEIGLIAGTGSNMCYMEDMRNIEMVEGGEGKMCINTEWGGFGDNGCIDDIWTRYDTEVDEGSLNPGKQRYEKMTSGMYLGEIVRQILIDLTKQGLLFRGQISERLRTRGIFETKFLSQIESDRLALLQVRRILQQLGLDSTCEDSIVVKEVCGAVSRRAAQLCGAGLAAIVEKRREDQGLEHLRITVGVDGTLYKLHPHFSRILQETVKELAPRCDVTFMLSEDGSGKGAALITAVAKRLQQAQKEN
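Test system: HK5 enzyme. Quantity: 5 µg/mL HK5 final. Reagent: glucose and ATP substrates. Schedule: 90 min reaction incubation at room temperature, dark. Technique: resazurin-to-resorufin fluorescence via G6PDH and diaphorase coupling, 525/613 nm. Control set: DMSO wells with and without enzyme mix.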
PGE2 EP2 inh: blocks the human prostaglandin E2 receptor EP2; AID 1422; inhibition, % at 25 µM; P43116; hit rate 0.52% among 260,000; C6 glioma cells expressing human EP2, cAMP TR-FRET; cells stimulated with saturating PGE2;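 active = percent inhibition above 40 after rounding to a whole number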;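 also: rat C6 glioma host cells with rolipram phosphodiesterase inhibitor present; the protocol text gives 20 µM as final concentration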
EP2 mod: EP2 receptor (human) modulation | EP2-expressing cells, cAMP HTRF FRET, PGE2 co-stimulation | induction, % at 25 µM | hit rate 0.83% among 260,000;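 active = compounds whose cAMP rise, as percent of the full-agonist control response, exceeds 60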;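 also: rat C6 glioma line stably carrying human EP2 under a CMV promoter; the protocol text gives 20 µM as final concentration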
PfG6PD inh: PfG6PD (Plasmodium falciparum) enzyme inhibition | PfGluPho enzyme, NADPH resazurin-diaphorase fluorescence | inhibition, % at 20 µM | AID 504690 | hit rate 0.78% among 350,000;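 active = inhibition reaching at least a set limit at 20 µM in the primary screen, cut at about 59% in these data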
PHOSPHO1 block: inhibitors of human PHOSPHO1 phosphatase; recombinant PHOSPHO1, absorbance phosphatase assay; inhibition, % at 13.3 µM; Q8TCT1; hit rate 1.1% among 290,000; in the data active = inhibition above about 60%
Tb hexokinase: T. brucei hexokinase 1 inhibition; recombinant TbHK1, G6PDH-coupled NADH A340; inhibition, % at 10 µM; hit rate 0.11% among 220,000; AID 1430;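 active = inhibition of 50% or more in the single-dose primary screen; inactive = inhibition below 50%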
Of the large screens only hits and unclear results are named; the others gave an inactive call; ! = a repeat was not active. Rows were chosen to be rich in hits. Some 2.5% of all compounds tested hit in one or more screens of this group.

CC1(O)C(=O)c2ccccc2N(c2ccccc2)C1=O (stereo not drawn)	none
c1ccc(Sc2ncnc3ccccc23)cc1	none
COCCNC(=S)N(CCN(C)C)Cc1cc2cc(C)cc(C)c2[nH]c1=O	none (no result: HKDC1 inhibitor, PfG6PD inh, PHOSPHO1 block, Tb hexokinase)
c1cc2c(cc1C1=NNC(=NC3CC3)SC1)OCCO2	none
COc1ccc(CC(=O)NCC2CCCN(Cc3cccc(SC)c3)C2)cc1 (stereo not drawn)	PHOSPHO1 block 61 (no result: PGE2 EP2 inh, EP2 mod, Tb hexokinase)
Cc1cc2cc(CN(Cc3ccc4c(c3)OCO4)Cc3nnnn3C3CCCC3)c(=O)[nH]c2cc1C	EP2 mod 64
CC(C)(C)c1cc(C(=O)N2CCC[C@H](C(=O)c3cccs3)C2)n[nH]1	none (no result: HKDC1 inhibitor, PfG6PD inh, PHOSPHO1 block, Tb hexokinase)
Cc1ccc(Cn2nnnc2CN2CCC(c3nc4ccccc4s3)CC2)cc1	none (no result: HKDC1 inhibitor, PfG6PD inh, PHOSPHO1 block, Tb hexokinase)
O=C(c1cccs1)N1CCC(c2nc(-c3ccc(S(=O)(=O)N4CCCC4)cc3)no2)CC1	none (no result: HKDC1 inhibitor, PfG6PD inh, PHOSPHO1 block, Tb hexokinase)
CC1(C)C(=O)N(c2ccccc2)C(=O)c2ccccc21	none (no result: PGE2 EP2 inh, EP2 mod, PHOSPHO1 block, Tb hexokinase)
CCCC1C(=O)N(c2ccccc2)C1c1ccccc1 (stereo not drawn)	EP2 mod 64
O=[N+]([O-])c1cccc(-c2csc(N/N=C/c3cccc(O)c3)n2)c1	PGE2 EP2 inh 99
Cc1cc(C(=O)CSc2nnc(-c3ccc(F)cc3)o2)c(C)n1CC1COc2ccccc2O1 (stereo not drawn)	PHOSPHO1 block 91
C#CCOCCOCCOCCNc1nc(N2CCN(C(=O)CCCCCCCCCCNC(=O)Cn3cc(CCCCCN)nn3)CC2)nc(N2CCN(C(=O)CCCCCCCCCCNC(=O)[C@H]([C@@H](C)CC)n3cc(CCCCCN)nn3)CC2)n1	PfG6PD inh 66 (no result: PGE2 EP2 inh, EP2 mod, PHOSPHO1 block, Tb hexokinase)
c1ccc(N(c2ccccc2)c2nc(N3CCCC3)nc(-n3ccnc3)n2)cc1	none (no result: PGE2 EP2 inh)
CN(C)CCNC(=O)COc1ccc(C23CC4CC(CC(C4)C2)C3)cc1	PHOSPHO1 block 66
CCC(=O)N1CCc2cc(S(=O)(=O)NCCC(=O)NCc3ccccc3Cl)ccc21	none (no result: PGE2 EP2 inh, EP2 mod, Tb hexokinase)
O=C(Nc1ccc2nn(-c3ccccc3)nc2c1)c1ccco1	PGE2 EP2 inh 41!
O=C(NN1CC(C(=O)OCc2ccc(Cl)cc2Cl)CC1=O)c1ccccc1 (stereo not drawn)	PHOSPHO1 block 61 (no result: PGE2 EP2 inh, EP2 mod, Tb hexokinase)
O=C(Nc1ccc(NC(=S)NC(=O)c2ccco2)cc1)c1ccccc1	none (no result: PGE2 EP2 inh, EP2 mod, Tb hexokinase)
CCn1c(-c2cc(-c3cc(OC)ccc3OC)nc3ccccc23)n[nH]c1=S	PHOSPHO1 block 90
C(=N\Nc1nc(-c2ccccc2)cs1)/c1ccncc1	none
CC1(c2ccccc2)NC(=S)N2C1NC(=S)N2c1ccccc1 (stereo not drawn)	PHOSPHO1 block 61 (no result: PGE2 EP2 inh)
Cc1sc(/C=C2\C(=O)ON=C2c2ccccc2)cc1Br	none (no result: HKDC1 inhibitor, PfG6PD inh)
Cc1ccc(Nc2nc3c(c(=O)[nH]c(=O)n3C)n2CCO)cc1	none (no result: HKDC1 inhibitor, PfG6PD inh, PHOSPHO1 block, Tb hexokinase)
CCCN1C(=O)/C(=C/c2ccncc2)SC1=S	none
Cc1ccc(CN2C(=O)C(C)Oc3ccc(C)cc32)cc1 (stereo not drawn)	EP2 mod 83 (no result: HKDC1 inhibitor, PfG6PD inh, PHOSPHO1 block, Tb hexokinase)
O=C(CCN1C(=O)/C(=C\c2ccccc2)SC1=S)NCCCN1CCOCC1	none (no result: PGE2 EP2 inh, EP2 mod, Tb hexokinase)
c1ccc(CSc2nnc3c4ccccc4c4ccccc4c3n2)cc1	PGE2 EP2 inh 55! (no result: HKDC1 inhibitor, PfG6PD inh)
COC(=O)COc1ccc(S(=O)(=O)N2CCCCC2)cc1C	none (no result: HKDC1 inhibitor, PfG6PD inh, PHOSPHO1 block, Tb hexokinase)
CCC(=O)Nc1cc(NC(=O)CSc2ncc(-c3ccc(F)cc3)n2Cc2ccco2)ccc1C	PHOSPHO1 block 72
COc1ccccc1OCC(=O)NNC(=S)NC(=O)c1ccco1	PHOSPHO1 block 95
CCNC(=O)C(=O)Nc1cc2c3c(c1)CCC(=O)N3CCC2	PHOSPHO1 block 65 (no result: PGE2 EP2 inh, EP2 mod, Tb hexokinase)
Cc1ccc2cc3c(N)c(C(=O)N4CCOCC4)sc3nc2c1	PHOSPHO1 block 61 (no result: PGE2 EP2 inh)
O=C(c1ccccc1F)[C@H]1CCCN(C(=O)c2cc(-c3ccc4c(c3)OCO4)on2)C1	none (no result: HKDC1 inhibitor, PfG6PD inh, PHOSPHO1 block, Tb hexokinase)
O=C(NNC(=S)NC(=O)c1ccco1)c1ccc(NC(=O)c2ccccc2)cc1	PHOSPHO1 block 71
O=C1c2cccnc2Oc2ccc(Cl)cc2N1Cc1ccc(F)cc1	none
OC[C@@H]1O[C@H](n2cnc3c(/C=C(\O)c4ccccc4)ncnc32)[C@H](O)[C@H]1O	PGE2 EP2 inh 45 (no result: HKDC1 inhibitor, PfG6PD inh, PHOSPHO1 block, Tb hexokinase)
CCn1c(-c2cc(-c3ccccc3OC)nc3ccccc23)n[nH]c1=S	none
COc1ccc(-c2oc(NC(=O)CSc3ncn[nH]3)c(C#N)c2-c2ccc(OC)cc2)cc1	PHOSPHO1 block 71
Cc1ccc(C(=O)NC2CC3CCCC(C2)N3C(=O)NC2CCCCC2)cc1 (stereo not drawn)	none (no result: HKDC1 inhibitor, PfG6PD inh)
O=C(O)c1ncc(-c2ccccc2)cn1	none
CC1=CC(C)(C)N(C(=O)Nc2ccccc2)c2ccccc21	none
c1csc(-c2nc3ccccn3c2NC2CCCCC2)c1	EP2 mod 61
